Measured values reported in ChEMBL document CHEMBL4052798, “Design, synthesis and biological evaluation of indole derivatives as Vif inhibitors” (Bioorg Med Chem Lett, 2017).
The source made the active and inactive calls. No cut-off for these calls is given here.

Tests used:
[1] = test system: Human immunodeficiency virus 1; experiment: Inhibition of doxycycline-induced HIV1 Vif expressed in TREX-hVif-15 cells co-expressing EYFP-N1-tagged human A3G assessed as restoration of Vif-induced A3G degradation level at 20 uM after 48 hrs by Western blot analysis; type: cell-based
Procedure, shortened: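 TREX-hvif-15 cells were transfected with EYFP-N1-hA3G, and Vif was induced with 0.1 μg/mL Dox. Cells were treated with or without compound at 20 μM. A3G and Vif protein levels were detected by western blot, and A3G restoration was graded qualitatively, lowest to high.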

[2] = test system: Human immunodeficiency virus 1; experiment: Inhibition of doxycycline-induced HIV1 Vif expressed in TREX-hVif-15 cells co-expressing EYFP-N1-tagged human A3G assessed as reduction in Vif-mediated A3G degradation by measuring fold change in mean fluorescence intensity at 50 uM by flow cytometric method; type: cell-based
Procedure, shortened: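 TREX-hvif-15 cells with Tet-On-regulated Vif were transfected with EYFP-N1-hA3G, and Vif was induced with 1 μg/mL Dox. Compounds were tested at 50 µM. A3G-EYFP mean fluorescence intensity was expressed as fold change and scored as: no or <1-fold; 1–2; 2–3; >3. Reference groups were A3G⁺/Vif⁻ and A3G⁺/Vif⁺.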

Row | Compound | inhibition [1] | fold change (FC) [2]
1 | O=Cc1cccc(-c2ccc3[nH]ccc3c2)c1 | Active | 1 to 2
2 | Nc1ncccc1-c1ccc2[nH]ccc2c1 | Active | 1 to 2
3 | NC(=O)c1ccc(-c2ccc3[nH]ccc3c2)nc1 | Active | 2 to 3
4 | O=C(O)c1ccc(-c2ccc3[nH]ccc3c2)cc1 | Active | 2 to 3
5 | c1ccc(-c2ccc3[nH]ccc3c2)nc1 | inactive | < 1
6 | Nc1ccc(-c2ccc3[nH]ccc3c2)cn1 | Active | 2 to 3
7 | O=C(O)c1ccnc(-c2ccc3[nH]ccc3c2)c1 | Active | 2 to 3
8 | N#Cc1ccccc1-c1ccc2[nH]ccc2c1 | inactive | < 1
9 | Nc1cccc(-c2ccc3[nH]ccc3c2)n1 | Active | 1 to 2
10 | O=C(O)Cc1ccc(-c2ccc3[nH]ccc3c2)cc1 | inactive | < 1
11 | O=C(O)c1ccc(-c2ccc3[nH]ccc3c2)nc1 | Active | > 3
12 | Nc1cccnc1-c1ccc2[nH]ccc2c1 | Active | 2 to 3
13 | NC(=O)c1ccnc(-c2ccc3[nH]ccc3c2)c1 | inactive | 2 to 3
14 | O=Cc1ccc(-c2ccc3[nH]ccc3c2)cc1 | inactive | < 1
15 | O=Cc1ccc(-c2ccc3[nH]ccc3c2)nc1 | inactive | < 1
16 | O=Cc1ccccc1-c1ccc2[nH]ccc2c1 | inactive | 1 to 2
17 | NC(=O)c1cncc(-c2ccc3[nH]ccc3c2)c1 | Active | 1 to 2
18 | COc1ccc(-c2ccc3[nH]ccc3c2)cn1 | Active | 1 to 2
19 | CS(=O)(=O)c1ccc(-c2ccc3[nH]ccc3c2)cc1 | Active | 2 to 3
20 | O=Cc1cccc(-c2ccc3[nH]ccc3c2)n1 | Active | 1 to 2
